The list is not random: actives were taken first. Their share in the collection is about 4.6%.
FAS-TE inh: blocks the thioesterase domain of human fatty acid synthase | P49327 | recombinant FAS-TE, OMFH fluorogenic substrate, fluorescence endpoint | inhibition, % at 15 µM | 360,000 tested, 0.67% active;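 active means compounds whose normalised, plate-corrected inhibition of enzyme fluorescence in the single-dose primary screen is 50% or more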
PfM18AAP inh-1: blocks P. falciparum M18 aspartyl aminopeptidase; 290,000 tested, 1.2% active; AID 1822; recombinant PfM18AAP, H-Glu-NHMec fluorogenic cleavage; inhibition, % at 7.35 µM;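 active means inhibition above the campaign mean inhibition over all tested compounds plus 3 SD, cut at about 28% in these data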
ALR H2O2 inh: blocks human ALR sulfhydryl oxidase activity | inhibition, % (test concentration not listed) | 290,000 tested, 3.8% active | P55789 | purified ALR, DTT oxidation, H2O2 HRP-luminol luminescence;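 active means mean replicate inhibition above about 79%, with every replicate also reaching it, limit read from the data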
Rtt109 Vps75: inhibitors of Candida albicans Rtt109/Vps75 histone acetyltransferase | Q5AAJ8 | purified Rtt109/Vps75, ThioGlo CoA-SH fluorescence, 4 h | inhibition, % at 34.9 µM | 330,000 tested, 0.16% active | AID 540336;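 active means inhibition of at least 50% in every replicate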
UCH37 inh: blocks the human deubiquitinase UCH37; Q9Y5K5; purified proteasome/UCH37, Ub-AMC cleavage fluorescence; inhibition, % (no concentration beside the values); 330,000 tested, 0.33% active;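 active means mean inhibition over replicate wells above about 20%, limit read from the data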
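Schedule: 30 min plus 25 min, room temperature / Material: human UCH37 within purified proteasomes / Technique: AMC fluorescence intensity at 355/460 nm / Buffer or medium: pH 7.4 Tris-HCl (50 mM) with ovalbumin, ATP-MgCl2, DTT / Controls: wells without proteasome as full block, compound-free enzyme plus substrate as uninhibited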
HDAC3 inhib: inhibitors of human histone deacetylase 3 | recombinant HDAC3, fluorogenic peptide/trypsin coupled, fluorescence | inhibition, % at 8.3 µM | 320,000 tested, 0.15% active | AID 2718; in the data active means inhibition above about 26%, passing the limit was not always enough
Target sequence (O15379 whole entry, looked up): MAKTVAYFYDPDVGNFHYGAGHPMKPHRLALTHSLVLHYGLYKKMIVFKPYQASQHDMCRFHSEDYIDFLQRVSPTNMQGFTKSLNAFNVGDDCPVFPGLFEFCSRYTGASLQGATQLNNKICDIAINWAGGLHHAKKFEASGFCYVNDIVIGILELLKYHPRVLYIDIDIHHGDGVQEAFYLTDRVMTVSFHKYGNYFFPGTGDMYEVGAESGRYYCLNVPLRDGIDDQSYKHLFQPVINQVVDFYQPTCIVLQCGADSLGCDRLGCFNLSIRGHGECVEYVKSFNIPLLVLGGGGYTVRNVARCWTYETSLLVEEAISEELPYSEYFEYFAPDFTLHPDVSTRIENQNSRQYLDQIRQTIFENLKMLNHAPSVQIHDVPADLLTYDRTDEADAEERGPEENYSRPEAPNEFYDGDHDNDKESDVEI
PfM18AAP inh-2: PfM18AAP inhibition, confirmation; shares compounds with PfM18AAP inh-1; recombinant PfM18AAP, H-Glu-NHMec fluorogenic cleavage; inhibition, % at 7.35 µM; 2,400 tested, 28% active; AID 2170;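 active means mean inhibition over replicate wells above the hit cutoff set for the earlier primary screen, cut at about 29% in these data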
CTSL1 confirm: Cathepsin L (human) inhibition, confirmation | shares compounds with PfM18AAP inh-1 | purified cathepsin L1, Z-Leu-Arg-MCA fluorescence | inhibition, % at 5.96 µM | 2,400 tested, under 10 active | AID 2178;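 active means average inhibition across replicates above the hit cutoff set in the earlier primary screen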
Hits are given with their value; n = inactive; u = inconclusive; x = not tested or not shown.

SMILES	FAS-TE inh	PfM18AAP inh-1	ALR H2O2 inh	Rtt109 Vps75	UCH37 inh	HDAC3 inhib	PfM18AAP inh-2	CTSL1 confirm
CC(=O)N1CCN(S(=O)(=O)c2ccc(C)cc2)C1c1ccc(N(C)C)cc1 (stereo unspecified)	n	36	n	n	n	n	n	n
O=C(NNc1ccc(Cl)cc1)c1cccs1	n	44	n	n	x	x	n	n
Cc1ccc(Cn2ccsc2=NC(=O)COC(=O)c2ccc(NC(=O)CC#N)cc2)cc1	n	x	n	n	n	n	x	x
Cc1cc(NC(=O)c2cc([N+](=O)[O-])ccc2Cl)no1	n	n	n	n	n	n	x	x
Cc1ccccc1OCC(=O)NCC(=O)OCC(=O)c1ccc([N+](=O)[O-])cc1	n	46	97	130	n	n	n	n
Cc1[nH]c2ccccc2c1/C=N/Nc1ccc([N+](=O)[O-])cc1	n	34.4	n	n	x	n	n	n
Cn1c(=NC(=O)c2ccccc2[N+](=O)[O-])sc2cc(S(C)(=O)=O)ccc21	n	n	x	n	x	n	x	x
COc1cccc(C(=O)n2cnnc2N)c1OC	n	56	n	n	n	n	51	n
CC1(C)Cc2c(sc(NC(=O)C(=O)NCCCN3CCOCC3)c2C#N)CO1	n	49.0	n	n	n	n	n	n
COCCN(CCOC)Cc1c(O)ccc2c1O/C(=C\c1ccco1)C2=O	n	38.1	n	n	x	n	n	n
COc1ccc(NC(=O)c2cc(C)nc3ccccc23)cc1S(=O)(=O)Nc1ccccc1Cl	n	n	n	n	n	n	x	x
CC(=O)Oc1ccc(-c2csnn2)cc1	n	n	n	n	n	n	x	x
CCn1c(CSc2nc3ccccc3s2)nnc1SCC(=O)c1ccc(O)c(O)c1	n	49	98	n	n	n	30	n
COc1cc(/C=C2/C(C)=C(C#N)c3nc(N)c(C#N)c(C)c32)ccc1OCC(=O)O	x	n	n	n	x	n	x	x
COC(=O)Cc1[nH]nc2c1C(c1cc(OC)c(OC)c(OC)c1)C(C#N)=C(N)O2 (stereo unspecified)	n	n	x	n	n	n	x	x
O=C(O)CCC(=O)Nc1sc2c(c1C(=O)Nc1ccccc1)CCCCC2	n	37	n	n	n	n	n	n
C=CCN1CCN(C(=O)c2ccc(-c3ccccc3)cc2)CC1	n	n	n	n	n	n	x	x
COc1cc(/C=N/NC(=O)CNC(=O)c2cccs2)ccc1O	n	n	x	n	x	n	x	x
Cc1ccccc1/C=N/N=C1/NC(=O)CCS1	n	65.0	n	n	x	n	n	n
O=C(CSc1nccn1Cc1ccco1)Nc1cccc(F)c1	n	n	n	n	n	n	x	x
Nc1ncn(C(=O)c2ccco2)n1	n	45.0	n	n	n	n	51.2	n
COc1ccccc1Nc1nnc(SCC2CCCCO2)s1 (stereo unspecified)	n	n	n	n	n	n	x	x
Nc1nnc(SCC(=O)c2ccccc2)s1	n	n	n	n	n	n	x	x
C=CCn1c(SCC(=O)c2ccc(O)c(O)c2)nnc1-c1cccnc1	n	54	99	n	n	n	n	n
Cc1ccc(C)c(C(=O)n2cnnc2N)c1	n	35	u	n	n	n	51	n
SMILES	FAS-TE inh	PfM18AAP inh-1	ALR H2O2 inh	Rtt109 Vps75	UCH37 inh	HDAC3 inhib	PfM18AAP inh-2	CTSL1 confirm
COc1cc(/C=N/Nc2ccc(C(=O)O)cc2)cc(OC)c1OC	n	n	n	n	x	n	x	x
NC(=O)COc1ccc(C=NNC(=O)c2ccc(-c3ccccc3)cc2)cc1	x	x	x	x	n	x	x	x
COc1ccc(-c2nc3ccccc3c(=O)n2NC(=S)N(C)C)cc1	n	36	x	n	n	x	33	n
Cc1cc(O)c2/c(=N\N)c(-c3csc(C)n3)coc2c1	n	71	n	n	x	n	48	n
O=C1NC(Cc2ccc(O)cc2)c2nc3cc(F)c(F)cc3c(=O)n2-c2cc3ccccc3cc21 (stereo unspecified)	n	x	x	x	x	x	x	x
O=C(CCl)Nc1ccccc1Sc1ccccc1	n	n	n	n	n	n	x	x
COc1cccc(NC(=O)c2sc3nc(N4CCOCC4)c4c(c3c2N)CCCC4)c1	n	50	n	n	n	n	n	n
CC(=NNc1ccccc1)c1cccc(N)c1	x	x	x	x	n	x	x	x
N#CC1=C(N)C(C#N)(C#N)C2(CCC3(CC2)OCCO3)C2CC3(CC=C12)OCCO3 (stereo unspecified)	n	55.2	n	n	n	n	n	n
c1ccc(CCn2nnnc2C(c2cccnc2)N2CCN(c3ccccc3)CC2)cc1 (stereo unspecified)	n	n	n	n	n	n	x	x
CSc1ccc(C(=S)N2CCN(C(c3ccccc3)c3ccccc3)CC2)cc1	n	41.2	n	n	n	n	n	n
O=C(O)c1ccc(-c2ccc(C=NNc3ccc([N+](=O)[O-])cc3)o2)cc1	x	x	x	x	n	x	x	x
Brc1ccc2nc(CSc3ncn[nH]3)cn2c1	n	66.0	n	n	n	n	29.6	n
COCCNC(=S)NN=Cc1c2ccccc2cc2ccccc12	x	x	x	x	n	x	x	x
CCOc1ccc(C(C)=O)cc1COC(=O)c1cc([N+](=O)[O-])ccc1N1CCOCC1	n	x	n	n	n	n	x	x
COc1ccc(C(c2c(C)[nH][nH]c2=O)c2c(C)[nH][nH]c2=O)cc1Br	n	36.1	n	n	n	n	n	n
